According to publication PMC7983942 (Clinical Pharmacology and Therapeutics, 2020):
Changes are numbered by the printed parent chain.

How the values were obtained:
Type in all cases: in vitro ADME
OATP1B3 = target: T1, OATP1B3 (Homo sapiens, UniProt Q9NPD5); assay: Uptake into transporter-transfected vs wild-type HEK293 cells; details: rosuvastatin 1 µM, two to four minutes
T1 sequence (Q9NPD5 1-702): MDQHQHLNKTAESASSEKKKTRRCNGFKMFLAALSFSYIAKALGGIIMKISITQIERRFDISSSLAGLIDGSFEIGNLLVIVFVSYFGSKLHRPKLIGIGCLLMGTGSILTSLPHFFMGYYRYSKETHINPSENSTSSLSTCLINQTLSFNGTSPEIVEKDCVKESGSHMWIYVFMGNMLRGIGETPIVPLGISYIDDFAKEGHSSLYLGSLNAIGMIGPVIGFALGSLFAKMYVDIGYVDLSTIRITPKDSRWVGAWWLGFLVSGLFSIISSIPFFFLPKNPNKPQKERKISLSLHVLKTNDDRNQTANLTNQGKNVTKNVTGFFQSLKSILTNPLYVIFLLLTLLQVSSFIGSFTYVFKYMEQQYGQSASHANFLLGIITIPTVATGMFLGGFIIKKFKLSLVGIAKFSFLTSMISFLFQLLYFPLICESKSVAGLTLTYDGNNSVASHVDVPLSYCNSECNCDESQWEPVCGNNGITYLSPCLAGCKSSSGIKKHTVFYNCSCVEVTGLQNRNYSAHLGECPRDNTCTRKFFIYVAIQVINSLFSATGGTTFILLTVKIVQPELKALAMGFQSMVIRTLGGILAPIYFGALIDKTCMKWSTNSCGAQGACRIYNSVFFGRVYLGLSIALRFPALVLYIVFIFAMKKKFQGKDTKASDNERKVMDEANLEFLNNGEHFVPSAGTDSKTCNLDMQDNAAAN
Method in brief: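 HEK293 cells stably transfected with OATP1B1*1A, OATP1B3 or OATP2B1, plus wild-type cells, were seeded on poly-D-lysine plates. Culture was 48 h at 37°C in DMEM with 10% FBS, pyruvate, nonessential amino acids and GlutaMAX. Test compound was 1 µM for 2 min; rosuvastatin probe was 1 µM over 2–4 min. Cells were washed four times in ice-cold buffer and lysed in methanol with internal standard. Readouts were uptake ratio versus wild-type and glucuronide/probe ratio of ratios; mean ± SD, n=3 in one experiment.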

OATP1B1*5 = target: T2, OATP1B1*5 (Homo sapiens, UniProt Q9Y6L6, V174A); assay: Uptake into OATP1B1 variant-transfected vs wild-type HEK293 cells; details: for Uptake ratio (vs. wild‐type HEK293 cells): 2 minutes
T2 sequence (Q9Y6L6 1-691 V174A): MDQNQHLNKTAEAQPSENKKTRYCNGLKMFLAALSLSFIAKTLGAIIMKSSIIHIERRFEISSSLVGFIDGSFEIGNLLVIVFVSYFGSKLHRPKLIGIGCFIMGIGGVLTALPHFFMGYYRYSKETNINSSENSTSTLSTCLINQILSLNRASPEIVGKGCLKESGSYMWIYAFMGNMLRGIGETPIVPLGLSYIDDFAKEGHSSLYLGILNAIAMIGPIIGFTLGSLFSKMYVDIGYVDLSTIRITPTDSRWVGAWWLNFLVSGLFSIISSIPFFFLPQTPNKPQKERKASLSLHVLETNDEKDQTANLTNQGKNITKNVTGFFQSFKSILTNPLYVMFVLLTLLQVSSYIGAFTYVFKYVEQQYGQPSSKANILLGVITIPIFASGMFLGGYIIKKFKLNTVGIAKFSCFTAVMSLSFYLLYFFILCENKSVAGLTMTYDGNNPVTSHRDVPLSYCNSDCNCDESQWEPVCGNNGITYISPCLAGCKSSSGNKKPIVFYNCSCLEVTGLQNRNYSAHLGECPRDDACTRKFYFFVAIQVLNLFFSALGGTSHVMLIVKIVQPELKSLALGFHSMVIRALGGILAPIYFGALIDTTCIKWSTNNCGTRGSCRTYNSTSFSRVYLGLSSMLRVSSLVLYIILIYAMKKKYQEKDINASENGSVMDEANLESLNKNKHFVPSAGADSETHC
Method in brief: (§1)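 HEK293 cells stably expressing an OATP1B1 variant, alongside wild-type HEK293, were seeded at 0.5–1.2 × 10⁵ cells/well on poly-D-lysine plates. They grew 48 h at 37°C and 5% CO₂ in DMEM with 10% FBS, 1% pyruvate, nonessential amino acids and GlutaMAX. Substrate was 1 µM (0.5 µM where footnoted) for 2 min, then four ice-cold buffer washes and methanol lysis with internal standard. Uptake ratio (transfected/wild-type) is expressed as % of OATP1B1*14 in the same experiment; n=3 determinations.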

OATP1B1*15 = target: T3, OATP1B1*15 (Homo sapiens, UniProt Q9Y6L6, N130D/V174A); assay: as above; details: for Uptake ratio (vs. wild‐type HEK293 cells): 2 minutes
T3 sequence (Q9Y6L6 1-691 N130D/V174A): T2 sequence (Q9Y6L6 1-691 V174A) with N130D
Method in brief: as §1

[1] = experiment 1, substrate concentration 0.5 µM

Uptake ratio (vs. wild‐type HEK293 cells), probe (OATP1B3): 69.8 ± 1.9
Uptake ratio as percentage of OATP1B1*14 in the same experiment (OATP1B1*5; [1]): 16%
Uptake ratio (vs. wild‐type HEK293 cells) (OATP1B1*5; [1]): 2.4 ± 0.4
Uptake ratio as percentage of OATP1B1*14 in the same experiment (OATP1B1*5; experiment 2, substrate 1 µM): 15%
Uptake ratio (vs. wild‐type HEK293 cells) (OATP1B1*5; experiment 2, substrate 1 µM): 5.9 ± 0.5
Uptake ratio as percentage of OATP1B1*14 in the same experiment (OATP1B1*15; [1]): 15%
Uptake ratio (vs. wild‐type HEK293 cells) (OATP1B1*15; [1]): 2.3 ± 0.2
Uptake ratio as percentage of OATP1B1*14 in the same experiment (OATP1B1*15; experiment 2, substrate 1 µM): 13%
Uptake ratio (vs. wild‐type HEK293 cells) (OATP1B1*15; experiment 2, substrate 1 µM): 5.0 ± 0.2
SMILES: CC(C)c1nc(N(C)S(C)(=O)=O)nc(-c2ccc(F)cc2)c1/C=C/[C@@H](O)C[C@@H](O)CC(=O)O [Rosuvastatin]
